Measurements: paper PMC5710144 (Genes & Development, 2017)

Key:
[1] = tested on: BRWD2/PHIP CRL4 interaction; assay: MS of Flag-BRWD2/PHIP purifications after inhibitor treatment; type: cell-based; conditions: MLN4924 1 µM, 5 h
Procedure, shortened: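 Flag-BRWD2/PHIP was purified from MNase-digested chromatin of HEK293 TRex cells expressing Flag-BRWD2/PHIP, with parental HEK293 TRex cells as the control. MLN4924 (1 µM) was added 5 h before harvest where indicated. Immunoprecipitated complexes were prepared for MS and analysed by MS.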

[2] = tested on: CUL4A / DDB1 association with BRWD2/PHIP; type: cell-based; conditions: MLN4924 1 µM
Procedure, shortened: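 In HEK293 TRex cells expressing Flag-BRWD2/PHIP, MLN4924 (1 µM) was added 5 h before harvest. Flag purifications were made from MNase-digested chromatin. Inputs and immunoprecipitates were probed by immunoblot with antibodies to CUL4A, DDB1 and Flag-M2.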

NS(=O)(=O)OC[C@@H]1C[C@@H](n2ccc3c(N[C@H]4CCc5ccccc54)ncnc32)C[C@@H]1O [MLN4924]
BRWD2/PHIP association with CSN complex [1]: disrupts BRWD2/PHIP association
BRWD2/PHIP association with Nedd8-binding protein UBXD7 (UBXN7) [1]: disrupts BRWD2/PHIP association
interaction with chromatin remodelers and histone-binding proteins (CHD4, PHF6, FACT) [1]: not altered
BRWD2/PHIP association with CUL4A and DDB1 ([2]; 5 h): still occurs
CUL4A level / CUL4A interaction with BRWD2/PHIP ([2]; 5 h): slightly reduced
Nedd8 attachment to CUL4 ([2]; added 5 h prior to harvesting, HEK293): blocks Nedd8 attachment to CUL4
